Results as given in ChEMBL document CHEMBL5303300, “EUbOPEN Chemogenomics Library - Multiplex” (2023).
Several values for one entry are separate records, joined by “and”; a condition that tells them apart may be missing. Equal entries are not always repeated.

What was measured:
Assay type in all cases: toxicity, cell-based
HEK-293T = experiment: Multiplex assay against HEK293T; conditions: human, number of replicates 2
Method in brief: (§1)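 On a CQ1 microscope at 37°C and 5% CO2, live cells were imaged after compound addition. They had been stained at seeding with Hoechst33342, BioTracker Green Microtubule Cytoskeleton Dye, MitoTracker Red and Annexin V Alexa Fluor 680. CellPathfinder machine-learning gating assigned cells to Hoechst high-intensity objects or normal cells, normal cells to healthy, pyknosed or fragmented nuclei, and pyknosed cells to mitotic or apoptotic. Tubulin, mitochondrial-mass and membrane-permeability phenotypes are per cents of healthy-nucleus cells.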

U2OS = experiment: Multiplex assay against U2OS; conditions: human, number of replicates 2; method in brief: as §1
Fibroblast = experiment: Multiplex assay against human fibroblast; conditions: number of replicates 2; method in brief: as §1
[1] = 12 h, 1 µM, compound concentration 1 uM
[2] = 12 h, 10 µM, compound concentration 10 uM
[3] = 24 h, 1 µM, compound concentration 1 uM
[4] = 24 h, 10 µM, compound concentration 10 uM
[5] = 48 h, 1 µM, compound concentration 1 uM
[6] = 48 h, 10 µM, compound concentration 10 uM

COc1c(OCCCN2CCOCC2)ccc2c1N=C(NC(=O)c1cnc(N)nc1)N1CCN=C21 [COPANLISIB]
Population Apoptotic (%) (HEK-293T; [1]): 66% and 65%
Population Fragmented Nuclei (%) (HEK-293T; [1]): 7% and 3%
Population Healthy Nuclei (%) (HEK-293T; [1]): 66% and 82%
Population Hoechst High Intensity Objects (%) (HEK-293T; [1]): 14% and 12%
Population Membrane Permeable-Phenotype (%) (HEK-293T; [1]): 2% and 1%
Population Mitochondria Different-Phenotype (%) (HEK-293T; [1]): 43% and 39%
Population Mitotic Cells (%) (HEK-293T; [1]): 33% and 34%
Population Normal (%) (HEK-293T; [1]): 85% and 87%
Population Pyknosed Nuclei (%) (HEK-293T; [1]): 25% and 13%
Population Tubulin-Different-Phenotype (%) (HEK-293T; [1]): 57% and 58%
Total Cell Count (HEK-293T; [1]): 337 and 345
Population Apoptotic (%) (HEK-293T; [2]): 67% and 62%
Population Fragmented Nuclei (%) (HEK-293T; [2]): 7% and 2%
Population Healthy Nuclei (%) (HEK-293T; [2]): 74% and 83%
Population Hoechst High Intensity Objects (%) (HEK-293T; [2]): 13% and 11%
Population Membrane Permeable-Phenotype (%) (HEK-293T; [2]): 1% and 0%
Population Mitochondria Different-Phenotype (%) (HEK-293T; [2]): 60% and 66%
Population Mitotic Cells (%) (HEK-293T; [2]): 32% and 37%
Population Normal (%) (HEK-293T; [2]): 86% and 88%
Population Pyknosed Nuclei (%) (HEK-293T; [2]): 18% and 13%
Population Tubulin-Different-Phenotype (%) (HEK-293T; [2]): 68% and 71%
Total Cell Count (HEK-293T; [2]): 237 and 220
Population Apoptotic (%) (HEK-293T; [3]): 76% and 67%
Population Fragmented Nuclei (%) (HEK-293T; [3]): 5% and 3%
Population Healthy Nuclei (%) (HEK-293T; [3]): 74% and 80%
Population Hoechst High Intensity Objects (%) (HEK-293T; [3]): 16% and 20%
Population Membrane Permeable-Phenotype (%) (HEK-293T; [3]): 1%
Population Mitochondria Different-Phenotype (%) (HEK-293T; [3]): 35% and 33%
Population Mitotic Cells (%) (HEK-293T; [3]): 23% and 32%
Population Normal (%) (HEK-293T; [3]): 83% and 79%
Population Pyknosed Nuclei (%) (HEK-293T; [3]): 20% and 15%
Population Tubulin-Different-Phenotype (%) (HEK-293T; [3]): 56% and 60%
Total Cell Count (HEK-293T; [3]): 382 and 316
Population Apoptotic (%) (HEK-293T; [4]): 80% and 50%
Population Fragmented Nuclei (%) (HEK-293T; [4]): 6% and 2%
Population Healthy Nuclei (%) (HEK-293T; [4]): 76% and 82%
Population Hoechst High Intensity Objects (%) (HEK-293T; [4]): 20% and 16%
Population Membrane Permeable-Phenotype (%) (HEK-293T; [4]): 2% and 1%
Population Mitochondria Different-Phenotype (%) (HEK-293T; [4]): 52% and 58%
Population Mitotic Cells (%) (HEK-293T; [4]): 19% and 50%
Population Normal (%) (HEK-293T; [4]): 79% and 83%
Population Pyknosed Nuclei (%) (HEK-293T; [4]): 17% and 15%
Population Tubulin-Different-Phenotype (%) (HEK-293T; [4]): 67% and 68%
Total Cell Count (HEK-293T; [4]): 229 and 189
Population Apoptotic (%) (HEK-293T; [5]): 62% and 63%
Population Fragmented Nuclei (%) (HEK-293T; [5]): 9% and 12%
Population Healthy Nuclei (%) (HEK-293T; [5]): 75% and 78%
Population Hoechst High Intensity Objects (%) (HEK-293T; [5]): 20% and 26%
Population Membrane Permeable-Phenotype (%) (HEK-293T; [5]): 1% and 3%
Population Mitochondria Different-Phenotype (%) (HEK-293T; [5]): 16% and 6%
Population Mitotic Cells (%) (HEK-293T; [5]): 37% and 36%
Population Normal (%) (HEK-293T; [5]): 79% and 73%
Population Pyknosed Nuclei (%) (HEK-293T; [5]): 15% and 8%
Population Tubulin-Different-Phenotype (%) (HEK-293T; [5]): 70% and 43%
Total Cell Count (HEK-293T; [5]): 374 and 726
Population Apoptotic (%) (HEK-293T; [6]): 68% and 74%
Population Fragmented Nuclei (%) (HEK-293T; [6]): 9% and 6%
Population Healthy Nuclei (%) (HEK-293T; [6]): 66% and 76%
Population Hoechst High Intensity Objects (%) (HEK-293T; [6]): 20% and 25%
Population Membrane Permeable-Phenotype (%) (HEK-293T; [6]): 4% and 2%
Population Mitochondria Different-Phenotype (%) (HEK-293T; [6]): 41% and 45%
Population Mitotic Cells (%) (HEK-293T; [6]): 31% and 25%
Population Normal (%) (HEK-293T; [6]): 79% and 74%
Population Pyknosed Nuclei (%) (HEK-293T; [6]): 24% and 16%
Population Tubulin-Different-Phenotype (%) (HEK-293T; [6]): 68% and 72%
Total Cell Count (HEK-293T; [6]): 262 and 245
Population Apoptotic (%) (U2OS; [1]): 100% and 76%
Population Healthy Nuclei (%) (U2OS; [1]): 60% and 87%
Population Hoechst High Intensity Objects (%) (U2OS; [1]): 0%
Population Membrane Permeable-Phenotype (%) (U2OS; [1]): 0% and 2%
Population Mitochondria Different-Phenotype (%) (U2OS; [1]): 0%
Population Mitotic Cells (%) (U2OS; [1]): 0% and 23%
Population Normal (%) (U2OS; [1]): 100%
Population Pyknosed Nuclei (%) (U2OS; [1]): 4% and 7%
Population Tubulin-Different-Phenotype (%) (U2OS; [1]): 93% and 90%
Population Apoptotic (%) (U2OS; [2]): 100% and 76%
Population Healthy Nuclei (%) (U2OS; [2]): 32% and 80%
Population Hoechst High Intensity Objects (%) (U2OS; [2]): 0%
Population Mitochondria Different-Phenotype (%) (U2OS; [2]): 10% and 1%
Population Mitotic Cells (%) (U2OS; [2]): 0% and 24%
Population Normal (%) (U2OS; [2]): 100%
Population Pyknosed Nuclei (%) (U2OS; [2]): 16% and 15%
Population Tubulin-Different-Phenotype (%) (U2OS; [2]): 80%
Population Apoptotic (%) (U2OS; [3]): 100% and 70%
Population Healthy Nuclei (%) (U2OS; [3]): 56% and 86%
Population Hoechst High Intensity Objects (%) (U2OS; [3]): 0%
Population Membrane Permeable-Phenotype (%) (U2OS; [3]): 0% and 2%
Population Mitochondria Different-Phenotype (%) (U2OS; [3]): 0% and 1%
Population Normal (%) (U2OS; [3]): 100%
Population Pyknosed Nuclei (%) (U2OS; [3]): 8% and 10%
Population Tubulin-Different-Phenotype (%) (U2OS; [3]): 100% and 89%
Population Apoptotic (%) (U2OS; [4]): 50% and 64%
Population Hoechst High Intensity Objects (%) (U2OS; [4]): 2% and 0%
Population Mitotic Cells (%) (U2OS; [4]): 50% and 35%
Population Normal (%) (U2OS; [4]): 97% and 100%
Population Pyknosed Nuclei (%) (U2OS; [4]): 22%
Population Tubulin-Different-Phenotype (%) (U2OS; [4]): 75% and 84%
Population Apoptotic (%) (U2OS; [5]): 80% and 72%
Population Healthy Nuclei (%) (U2OS; [5]): 41% and 88%
Population Hoechst High Intensity Objects (%) (U2OS; [5]): 4% and 0%
Population Membrane Permeable-Phenotype (%) (U2OS; [5]): 0% and 2%
Population Mitochondria Different-Phenotype (%) (U2OS; [5]): 0% and 1%
Population Mitotic Cells (%) (U2OS; [5]): 20% and 27%
Population Normal (%) (U2OS; [5]): 96% and 99%
Population Pyknosed Nuclei (%) (U2OS; [5]): 20% and 8%
Population Tubulin-Different-Phenotype (%) (U2OS; [5]): 100% and 95%
Population Apoptotic (%) (U2OS; [6]): 92% and 79%
Population Hoechst High Intensity Objects (%) (U2OS; [6]): 0% and 1%
Population Mitochondria Different-Phenotype (%) (U2OS; [6]): 0% and 3%
Population Mitotic Cells (%) (U2OS; [6]): 7% and 20%
Population Normal (%) (U2OS; [6]): 100% and 98%
Population Pyknosed Nuclei (%) (U2OS; [6]): 34% and 35%
Population Apoptotic (%) (Fibroblast; [1]): 39% and 50%
Population Fragmented Nuclei (%) (Fibroblast; [1]): 8% and 10%
Population Healthy Nuclei (%) (Fibroblast; [1]): 65% and 63%
Population Hoechst High Intensity Objects (%) (Fibroblast; [1]): 0%
Population Membrane Permeable-Phenotype (%) (Fibroblast; [1]): 1% and 7%
Population Mitochondria Different-Phenotype (%) (Fibroblast; [1]): 0% and 3%
Population Mitotic Cells (%) (Fibroblast; [1]): 60% and 50%
Population Normal (%) (Fibroblast; [1]): 100%
Population Pyknosed Nuclei (%) (Fibroblast; [1]): 26%
Population Tubulin-Different-Phenotype (%) (Fibroblast; [1]): 1% and 7%
Total Cell Count (Fibroblast; [1]): 157 and 180
Population Apoptotic (%) (Fibroblast; [2]): 52% and 45%
Population Fragmented Nuclei (%) (Fibroblast; [2]): 10% and 13%
Population Healthy Nuclei (%) (Fibroblast; [2]): 77% and 74%
Population Hoechst High Intensity Objects (%) (Fibroblast; [2]): 0%
Population Membrane Permeable-Phenotype (%) (Fibroblast; [2]): 7% and 2%
Population Mitochondria Different-Phenotype (%) (Fibroblast; [2]): 3% and 2%
Population Mitotic Cells (%) (Fibroblast; [2]): 47% and 54%
Population Normal (%) (Fibroblast; [2]): 100%
Population Pyknosed Nuclei (%) (Fibroblast; [2]): 12% and 11%
Total Cell Count (Fibroblast; [2]): 149 and 188
Population Apoptotic (%) (Fibroblast; [3]): 48% and 57%
Population Fragmented Nuclei (%) (Fibroblast; [3]): 14% and 8%
Population Healthy Nuclei (%) (Fibroblast; [3]): 60% and 71%
Population Hoechst High Intensity Objects (%) (Fibroblast; [3]): 0%
Population Membrane Permeable-Phenotype (%) (Fibroblast; [3]): 2% and 5%
Population Mitochondria Different-Phenotype (%) (Fibroblast; [3]): 1% and 2%
Population Mitotic Cells (%) (Fibroblast; [3]): 51% and 42%
Population Normal (%) (Fibroblast; [3]): 100%
Population Pyknosed Nuclei (%) (Fibroblast; [3]): 25% and 20%
Population Tubulin-Different-Phenotype (%) (Fibroblast; [3]): 2% and 5%
Total Cell Count (Fibroblast; [3]): 155 and 165
Population Apoptotic (%) (Fibroblast; [4]): 76% and 60%
Population Fragmented Nuclei (%) (Fibroblast; [4]): 18% and 16%
Population Healthy Nuclei (%) (Fibroblast; [4]): 63% and 72%
Population Hoechst High Intensity Objects (%) (Fibroblast; [4]): 0%
Population Membrane Permeable-Phenotype (%) (Fibroblast; [4]): 3% and 0%
Population Mitochondria Different-Phenotype (%) (Fibroblast; [4]): 2% and 1%
Population Mitotic Cells (%) (Fibroblast; [4]): 23% and 39%
Population Normal (%) (Fibroblast; [4]): 100%
Population Pyknosed Nuclei (%) (Fibroblast; [4]): 17% and 11%
Population Tubulin-Different-Phenotype (%) (Fibroblast; [4]): 9% and 2%
Total Cell Count (Fibroblast; [4]): 174 and 209
Population Apoptotic (%) (Fibroblast; [5]): 73% and 57%
Population Fragmented Nuclei (%) (Fibroblast; [5]): 7% and 14%
Population Healthy Nuclei (%) (Fibroblast; [5]): 70% and 71%
Population Hoechst High Intensity Objects (%) (Fibroblast; [5]): 0%
Population Membrane Permeable-Phenotype (%) (Fibroblast; [5]): 6% and 10%
Population Mitochondria Different-Phenotype (%) (Fibroblast; [5]): 0%
Population Mitotic Cells (%) (Fibroblast; [5]): 26% and 42%
Population Normal (%) (Fibroblast; [5]): 100%
Population Pyknosed Nuclei (%) (Fibroblast; [5]): 21% and 14%
Population Tubulin-Different-Phenotype (%) (Fibroblast; [5]): 2% and 3%
Total Cell Count (Fibroblast; [5]): 140 and 176
Population Apoptotic (%) (Fibroblast; [6]): 68% and 77%
Population Fragmented Nuclei (%) (Fibroblast; [6]): 15% and 18%
Population Healthy Nuclei (%) (Fibroblast; [6]): 70%
Population Hoechst High Intensity Objects (%) (Fibroblast; [6]): 1% and 0%
Population Membrane Permeable-Phenotype (%) (Fibroblast; [6]): 11% and 4%
Population Mitochondria Different-Phenotype (%) (Fibroblast; [6]): 1% and 2%
Population Mitotic Cells (%) (Fibroblast; [6]): 32% and 22%
Population Normal (%) (Fibroblast; [6]): 98% and 100%
Population Pyknosed Nuclei (%) (Fibroblast; [6]): 14% and 10%
Total Cell Count (Fibroblast; [6]): 176 and 205
